Data from paper PMC5463557 (Journal of medicinal chemistry, 2017).
“Also recorded” adds a separate entry of the source.

Key:
[1] = target: T1, human wild-type CFTR (Homo sapiens, UniProt P13569); test: Fluorescence plate reader assay of CFTR function; type: cell-based; conditions: for CFTR activation activity (in words): plate reader assay, structure-activity discussion
Procedure, shortened: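 FRT cells stably coexpressing human wild-type CFTR and YFP-H148Q, grown near-confluent in 96-well plates. Washed with PBS, then 10 min in PBS with test compound plus 125 nM forskolin. YFP fluorescence read in single wells for 2 s baseline and 12 s after adding iodide solution (final 140 mM). Iodide influx rates give concentration–response curves; EC50 reported as mean ± SEM.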

[2] = test system: calcium-activated chloride channels in HT-29 cells; test: Non-TMEM16A CaCC activity in HT-29 cells expressing YFP; type: cell-based; conditions: 10 μM
Procedure, shortened: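 HT-29 cells expressing YFP used for non-TMEM16A calcium-activated chloride channel activity, with test compound at 10 μM. Iodide influx rate computed from YFP fluorescence.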

[3] = test system: cytoplasmic calcium; test: Cytoplasmic calcium by Fluo-4 fluorescence in FRT cells; type: cell-based, rat; conditions: 10 μM, 5 min pretreatment, 100 μM ATP
[4] = test system: loperamide-induced constipation in CD1 mice; test: Loperamide-induced mouse model of acute constipation; type: in vivo; conditions: oral, 1 h before loperamide, 3-h stool
Procedure, shortened: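 CD1 mice aged 8–10 weeks got test compound or vehicle orally 1 h before loperamide 0.3 mg/kg ip. Vehicle was saline with 5% DMSO and 10% Kolliphor HS 15. Mice kept in metabolic cages with free food and water; stool collected for 3 h. Total weight, pellet count and water content (wet vs dry weight) measured. Mean ± SEM; unpaired Student's t-test, P < 0.05.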

[5] = target: T2, TMEM16A (Homo sapiens, UniProt Q5XXA6); test: TMEM16A activity in FRT cells expressing YFP; type: cell-based; conditions: 10 μM
T2 sequence (Q5XXA6 1-986): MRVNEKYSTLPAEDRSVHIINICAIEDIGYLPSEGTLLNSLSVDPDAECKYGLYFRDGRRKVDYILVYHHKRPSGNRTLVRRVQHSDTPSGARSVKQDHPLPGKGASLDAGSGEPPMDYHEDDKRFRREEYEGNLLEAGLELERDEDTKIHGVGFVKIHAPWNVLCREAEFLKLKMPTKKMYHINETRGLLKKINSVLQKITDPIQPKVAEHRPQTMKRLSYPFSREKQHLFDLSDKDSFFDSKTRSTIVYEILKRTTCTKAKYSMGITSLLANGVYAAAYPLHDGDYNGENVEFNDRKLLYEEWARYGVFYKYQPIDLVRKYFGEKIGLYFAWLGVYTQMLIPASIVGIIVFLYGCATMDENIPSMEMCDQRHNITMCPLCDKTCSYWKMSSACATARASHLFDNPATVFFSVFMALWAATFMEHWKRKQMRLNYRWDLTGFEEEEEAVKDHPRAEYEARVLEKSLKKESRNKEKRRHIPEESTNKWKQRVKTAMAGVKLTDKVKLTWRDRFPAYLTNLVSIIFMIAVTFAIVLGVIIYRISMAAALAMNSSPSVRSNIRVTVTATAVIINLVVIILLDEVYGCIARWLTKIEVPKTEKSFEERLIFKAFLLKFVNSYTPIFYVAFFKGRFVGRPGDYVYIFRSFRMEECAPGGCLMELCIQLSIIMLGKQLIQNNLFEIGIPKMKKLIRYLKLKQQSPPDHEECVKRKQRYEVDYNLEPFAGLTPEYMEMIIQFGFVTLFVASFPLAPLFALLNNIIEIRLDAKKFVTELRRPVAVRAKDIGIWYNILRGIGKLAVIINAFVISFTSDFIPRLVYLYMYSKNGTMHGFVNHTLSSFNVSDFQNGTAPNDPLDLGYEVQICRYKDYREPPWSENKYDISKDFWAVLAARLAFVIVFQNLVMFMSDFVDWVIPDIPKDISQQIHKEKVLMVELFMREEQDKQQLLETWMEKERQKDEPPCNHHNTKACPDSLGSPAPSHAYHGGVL
Procedure, shortened: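 FRT cells coexpressing YFP and TMEM16A, tested with 10 μM test compound. Run like the YFP iodide-influx plate reader assay; iodide influx rate computed from fluorescence.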

[6] = target: T1, human wild-type CFTR; test: Short-circuit current measurement in CFTR-expressing FRT cells; type: cell-based; conditions: data not shown
[7] = In vitro hepatic microsomal metabolic stability; type: in vitro ADME, human; conditions: 60 min, hepatic microsomes, NADPH, 5 μM
[8] = test system: cellular cAMP level; test: Cellular cAMP in FRT cells; type: cell-based, rat; conditions: 10 μM, 10 min, without or with 90 nM forskolin
[9] = test system: mice; conditions: cited from earlier work

T1 sequence (P13569 whole entry): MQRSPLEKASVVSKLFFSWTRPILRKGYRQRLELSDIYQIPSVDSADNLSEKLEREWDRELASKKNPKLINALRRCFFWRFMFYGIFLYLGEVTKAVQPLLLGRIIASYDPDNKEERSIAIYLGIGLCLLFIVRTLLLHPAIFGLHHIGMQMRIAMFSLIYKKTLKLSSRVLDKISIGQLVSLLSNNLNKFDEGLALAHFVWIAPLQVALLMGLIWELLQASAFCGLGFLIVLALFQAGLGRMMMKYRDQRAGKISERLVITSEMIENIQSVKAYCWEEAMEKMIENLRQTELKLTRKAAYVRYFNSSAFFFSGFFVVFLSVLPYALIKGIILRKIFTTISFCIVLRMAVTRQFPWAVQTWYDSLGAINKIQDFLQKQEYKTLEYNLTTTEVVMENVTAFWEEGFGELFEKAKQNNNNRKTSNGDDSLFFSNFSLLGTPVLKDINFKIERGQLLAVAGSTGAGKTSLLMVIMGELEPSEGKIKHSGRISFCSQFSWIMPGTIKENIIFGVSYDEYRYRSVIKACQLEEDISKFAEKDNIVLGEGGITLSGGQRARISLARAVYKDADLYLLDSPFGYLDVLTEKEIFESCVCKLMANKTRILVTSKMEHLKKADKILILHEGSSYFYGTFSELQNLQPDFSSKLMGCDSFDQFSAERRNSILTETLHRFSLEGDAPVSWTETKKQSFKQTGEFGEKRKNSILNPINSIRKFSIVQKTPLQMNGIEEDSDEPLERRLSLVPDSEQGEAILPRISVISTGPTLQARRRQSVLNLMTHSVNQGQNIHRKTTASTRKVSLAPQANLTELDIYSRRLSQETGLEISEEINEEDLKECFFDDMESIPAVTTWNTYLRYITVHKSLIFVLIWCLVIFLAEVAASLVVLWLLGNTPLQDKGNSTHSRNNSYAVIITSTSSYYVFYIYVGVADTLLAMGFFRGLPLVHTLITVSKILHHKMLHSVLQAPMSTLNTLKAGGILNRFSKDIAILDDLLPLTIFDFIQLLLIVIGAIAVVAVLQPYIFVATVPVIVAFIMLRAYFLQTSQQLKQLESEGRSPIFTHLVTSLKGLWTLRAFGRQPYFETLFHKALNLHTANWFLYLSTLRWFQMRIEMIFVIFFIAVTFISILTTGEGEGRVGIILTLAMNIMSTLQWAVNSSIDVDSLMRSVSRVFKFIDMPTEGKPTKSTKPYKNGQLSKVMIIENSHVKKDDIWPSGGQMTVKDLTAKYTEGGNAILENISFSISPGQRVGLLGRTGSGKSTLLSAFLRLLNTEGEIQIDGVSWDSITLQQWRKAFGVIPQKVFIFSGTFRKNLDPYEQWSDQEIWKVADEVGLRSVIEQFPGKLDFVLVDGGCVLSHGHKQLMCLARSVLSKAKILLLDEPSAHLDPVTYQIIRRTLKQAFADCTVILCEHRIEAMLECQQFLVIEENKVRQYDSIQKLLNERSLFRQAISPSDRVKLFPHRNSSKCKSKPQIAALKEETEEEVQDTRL

SMILES	CFTR activation activity (in words) [1]	also measured
O=c1c(-c2cccc([N+](=O)[O-])c2)nc2ccccc2n1Cc1ccccc1 [1c, 1-Benzyl-3-(3-nitrophenyl)quinoxalin-2(1H)-one]	–	Inhibition or activation of calcium-activated chloride channels [2]: neither inhibited nor activated; Effect on cytoplasmic calcium and ATP-stimulated calcium elevation [3]: nor did it elevate cytoplasmic calcium or inhibit the ATP-stimulated elevation in cytoplasmic calcium; Stool weight, pellet number and hydration [4]: fully normalized; Increase in potency compared to 4 ([1]; CFTR activation potency relative to 4): ~10 fold; Inhibition or activation of TMEM16A [5]: neither inhibited nor activated; Potency in nonpermeabilized versus permeabilized CFTR-expressing FRT cells [6]: similar; Compound metabolized [7]: < 40%; Effect on cellular cAMP level [8]: did not affect
O=c1c(-c2ccc([N+](=O)[O-])cc2)nc2ccccc2n1Cc1ccccc1 [1e, 1-Benzyl-3-(4-nitrophenyl)quinoxalin-2(1H)-one]	reduced activity	–
O=c1c(-c2ccc(C(F)(F)F)cc2)nc2ccccc2n1Cc1ccccc1 [1f, 1-Benzyl-3-(4-(trifluoromethyl)phenyl)quinoxalin-2(1H)-one]	low activity	–
O=c1c(-c2cccc(Br)c2)nc2ccccc2n1Cc1ccccc1 [1g, 1-Benzyl-3-(3-bromophenyl)quinoxalin-2(1H)-one]	low activity	–
Nc1ccc(C(=O)O)cc1-c1nc2ccccc2n(Cc2ccccc2)c1=O [1k, 4-Amino-3-(4-benzyl-3-oxo-3,4-dihydroquinoxalin-2-yl)benzoic Acid]	inactive	–
N#Cc1cccc(-c2nc3ccccc3n(Cc3ccccc3)c2=O)c1 [1l, 3-(4-Benzyl-3-oxo-3,4-dihydroquinoxalin-2-yl)benzonitrile]	greatly reduced activity	–
O=c1c(-c2cccc([N+](=O)[O-])c2)nc2cc(Cl)ccc2n1Cc1ccccc1 [2b, 1-Benzyl-6-chloro-3-(3-nitrophenyl)quinoxalin-2(1H)-one]	good activity	–
O=c1c(-c2cccc([N+](=O)[O-])c2)nc2cc(Cl)c(Cl)cc2n1Cc1ccccc1 [2d, 1-Benzyl-6,7-dichloro-3-(3-nitrophenyl)quinoxalin-2(1H)-one]	reduced activity	–
O=c1c(-c2cccc([N+](=O)[O-])c2)nc2cc(Br)ccc2n1Cc1ccccc1 [2f, 1-Benzyl-6-bromo-3-(3-nitrophenyl)quinoxalin-2(1H)-one]	good activity; also recorded: underperforms by nearly an order of magnitude compared to unsubstituted 1c	–
O=c1c(-c2cccc([N+](=O)[O-])c2)nc2cc(F)c(F)cc2n1Cc1ccccc1 [2g, 1-Benzyl-6,7-difluoro-3-(3-nitrophenyl)quinoxalin-2(1H)-one]	reduced activity	–
Cc1cc2nc(-c3cccc([N+](=O)[O-])c3)c(=O)n(Cc3ccccc3)c2cc1C [2i, 1-Benzyl-6,7-dimethyl-3-(3-nitrophenyl)quinoxalin-2(1H)-one]	reduced activity	–
O=c1c(-c2cccc([N+](=O)[O-])c2)nc2ccccc2n1Cc1ccccn1 [3h, 3-(3-Nitrophenyl)-1-(pyridin-2-ylmethyl)quinoxalin-2(1H)-one]	comparable activity	–
O=c1c(-c2cccc([N+](=O)[O-])c2)nc2ccccc2n1Cc1ccco1 [3i, 1-(Furan-2-ylmethyl)-3-(3-nitrophenyl)quinoxalin-2(1H)-one]	comparable activity	–
Nc1ccc([N+](=O)[O-])cc1-c1nc2ccccc2n(Cc2ccccc2)c1=O [compound 4]	–	Off-target actions or toxicity ([9]; chronic administration in mice): no apparent off-target actions or toxicity; Metabolism [9]: rapid metabolism; Oral bioavailability ([9]; mice): minimal oral bioavailability

More lines, main results first:

CFTR activation activity (in words) [1]	SMILES	also measured
very low activity	COC(=O)c1ccc([N+](=O)[O-])c(-c2nc3ccccc3n(Cc3ccccc3)c2=O)c1 [1a, Methyl 3-(4-Benzyl-3-oxo-3,4-dihydroquinoxalin-2-yl)-4-nitrobenzoate]	–
very low activity	O=C(O)c1ccc([N+](=O)[O-])c(-c2nc3ccccc3n(Cc3ccccc3)c2=O)c1 [1b, 3-(4-Benzyl-3-oxo-3,4-dihydroquinoxalin-2-yl)-4-nitrobenzoic Acid]	–
reduced activity	O=c1c(-c2ccccc2[N+](=O)[O-])nc2ccccc2n1Cc1ccccc1 [1d, 1-Benzyl-3-(2-nitrophenyl)quinoxalin-2(1H)-one]	–
significantly lower activity	O=c1c(-c2ccccc2)nc2ccccc2n1Cc1ccccc1 [1h, 1-Benzyl-3-phenylquinoxalin-2(1H)-one]	–
reduced activity	O=c1c(-c2ccc(F)c([N+](=O)[O-])c2)nc2ccccc2n1Cc1ccccc1 [1i, 1-Benzyl-3-(4-fluoro-3-nitrophenyl)quinoxalin-2(1H)-one]	–
moderately potent	COC(=O)c1ccc(N)c(-c2nc3ccccc3n(Cc3ccccc3)c2=O)c1 [1j, Methyl 4-Amino-3-(4-benzyl-3-oxo-3,4-dihydroquinoxalin-2-yl)-benzoate]	–
comparable potency to the nitro analog	O=c1c(-c2ccc3nonc3c2)nc2ccccc2n1Cc1ccccc1 [1m, 3-(Benzo[c][1,2,5]oxadiazol-5-yl)-1-benzylquinoxalin-2(1H)-one]	–
significantly reduced activity	O=c1c(-c2cccc([N+](=O)[O-])c2)nc2ccccc2n1Cc1cccc2ccccc12 [3f, 1-(Naphthalen-1-ylmethyl)-3-(3-nitrophenyl)quinoxalin-2(1H)-one]	–
significantly reduced activity	O=c1c(-c2cccc([N+](=O)[O-])c2)nc2ccccc2n1Cc1ccc2ccccc2c1 [3g, 1-(Naphthalen-2-ylmethyl)-3-(3-nitrophenyl)quinoxalin-2(1H)-one]	–
comparable activity	O=c1c(-c2cccc([N+](=O)[O-])c2)nc2ccccc2n1Cc1cccs1 [3j, 3-(3-Nitrophenyl)-1-(thiophen-2-ylmethyl)quinoxalin-2(1H)-one]	–
